Screening results deposited in PubChem BioAssay by Johns Hopkins Ion Channel Center.
KCNK3 inh – human KCNK3 channel inhibition, primary screen; O14649; CHO-KCNK3 thallium flux, FluxOR fluorescence; active compounds read low; B-score at 10 µM; 340,000 tested, 0.84% active;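 active means B-score under library mean minus 4 SD, starting fluorescence ratio at most library mean plus 5 SD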;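 further: more negative B-score means stronger inhibition of thallium flux through KCNK3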
KCNK9 inh – blocks the human KCNK9 two-pore domain potassium channel; HEK293 KCNK9, FluxOR thallium flux fluorescence; active compounds read low; B-score at 10 µM; 310,000 tested, 1.2% active; AID 488922;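 active means ratio B-score over 3 SD below the library mean, with starting fluorescence within 5 SD of its mean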;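 further: negative B-score means less thallium flux so channel inhibition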
Kir21 block – Kir2.1 (mouse) channel inhibition; HEK293-Kir2.1, FluxOR thallium flux fluorescence; active compounds read low; P35561; B-score at 10 µM; 310,000 tested, 0.85% active;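 active means fluorescence ratio B-score at or below minus 3 SD of library scores, with starting-brightness B-score within 2 SD, cut at about -4.2 in these data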;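 further: channel flux triggered by added potassium and thallium sulfate stimulus; B-score of peak minus minimum fluorescence over baseline after thallium stimulus; more negative B-score means stronger Kir2.1 block with less thallium influx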
Target sequence (P35561 whole entry, looked up): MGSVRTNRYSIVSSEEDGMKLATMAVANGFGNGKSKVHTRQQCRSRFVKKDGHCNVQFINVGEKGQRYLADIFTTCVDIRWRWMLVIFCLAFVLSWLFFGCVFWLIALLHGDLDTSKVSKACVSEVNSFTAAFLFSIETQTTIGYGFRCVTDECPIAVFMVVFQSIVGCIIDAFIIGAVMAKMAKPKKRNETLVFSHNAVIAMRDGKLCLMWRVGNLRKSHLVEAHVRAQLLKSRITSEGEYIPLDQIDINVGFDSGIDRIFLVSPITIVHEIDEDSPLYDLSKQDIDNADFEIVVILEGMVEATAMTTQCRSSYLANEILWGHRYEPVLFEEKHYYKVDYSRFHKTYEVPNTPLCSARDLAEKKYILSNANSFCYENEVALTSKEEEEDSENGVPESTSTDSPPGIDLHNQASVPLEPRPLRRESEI
KCNQ1 inh – inhibitors of human KCNQ1 potassium channel. P51787. CHO-K1 KCNQ1, FluxOR thallium flux fluorescence; active compounds read high. B-score at 10 µM. 310,000 tested, 1.3% active. AID 2642;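 active means compounds whose thallium flux B-score, printed positive for inhibition, exceeds three library SD while starting fluorescence stays within three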;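 further: channel opened by potassium depolarization with thallium stimulus after 20 min compound exposure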
KCNQ1 act – potentiators or activators of human KCNQ1 potassium channel; P51787; CHO-K1 KCNQ1, thallium flux FluxOR fluorescence; active compounds read high; B-score at 10 µM; 310,000 tested, 0.35% active; AID 2648;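 active means fluorescence ratio B-score, a plate-corrected score, at least three library SD, with initial intensity B-score within 5 SD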
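Material: CHO-K1 cells stably expressing KCNQ1. Medium: assay buffer for compound exposure, DMSO matched across wells. Reagent: K+/Tl+ depolarizing stimulus. Compound dosing: single-concentration screen. Times: 37 °C overnight plating, 90-min dark dye load, 20-min compound pretreatment. Technique: FluxOR Tl+ flux fluorescence.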
hERG rescue – compounds protecting human hERG from proarrhythmic drug block. AID 1511. Q12809. activation (rescue from dofetilide block), less the hit threshold, % at 10 µM. CHO-hERG, FluxOR thallium flux, dofetilide IC70 present. 310,000 tested, 0.51% active;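 active means activation above the mean of controls blocked by dofetilide plus 5 SD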;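 further: thallium influx through hERG after potassium depolarization seen as dye fluorescence rise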
* = called active by the depositor. In the library only some 3.7% were active in any assay of this set; here they are far more common.

How did COc1ccc(-c2csc3ncnc(N4CCN(C(=O)c5ccco5)CC4)c23)cc1 do in these assays?
KCNK3 inh: inactive; KCNK9 inh: inactive; Kir21 block: 0.9; KCNQ1 inh: inactive; KCNQ1 act: inactive; hERG rescue: -23

Results for COc1cc(-c2cc(C(=O)Nc3cccc(C(C)=O)c3)c3ccccc3n2)cc(OC)c1OC ?
KCNK3 inh: -11*; KCNK9 inh: inactive; Kir21 block: -0.49; KCNQ1 inh: inactive; KCNQ1 act: inactive; hERG rescue: -15

What do the screens show for `CCCSC(=S)c1c(C)[nH]n(-c2ccccc2)c1=O`?
KCNK3 inh: inactive; KCNK9 inh: inactive; Kir21 block: 0; KCNQ1 inh: inactive; KCNQ1 act: 16*; hERG rescue: 27*

What do the screens show for `Cc1noc(C)c1COc1cccc(C(=O)Nc2ccc(Br)cc2F)c1`?
KCNK3 inh: -9.2*

What do the screens show for `COc1ccccc1C(=O)O/N=C(\N)c1ccccc1Cl`?
KCNK3 inh: inactive; KCNK9 inh: inactive; Kir21 block: 0.69; KCNQ1 inh: inactive; KCNQ1 act: inactive; hERG rescue: -7

Results for O=C1C2C3CCC(C3NCc3ccccc3)C2C(=O)N1Cc1ccccc1 (stereo unspecified) ?
KCNK3 inh: inactive; KCNK9 inh: inactive; Kir21 block: -1.7; KCNQ1 inh: 6*; KCNQ1 act: inactive; hERG rescue: -23

How did Fc1ccc2nc(Nc3nc4c(F)cc(F)cc4s3)sc2c1 do in these assays?
KCNK3 inh: inactive; KCNK9 inh: inactive; Kir21 block: 1.2; KCNQ1 inh: inactive; KCNQ1 act: inactive; hERG rescue: 5.0*

What do the screens show for `CC(=O)c1ccc(-c2nnc(CCC(=O)N(C)Cc3cccc4cnccc34)o2)s1`?
KCNK3 inh: inactive; KCNK9 inh: inactive; Kir21 block: 0.38; KCNQ1 inh: inactive; KCNQ1 act: inactive; hERG rescue: -14

What do the screens show for `COc1ccc(CCNC(=O)C2CCC(C(C)(C)C)CC2)cc1OC` (stereo unspecified)?
KCNK3 inh: inactive; KCNK9 inh: inactive; Kir21 block: -9.1*; KCNQ1 inh: inactive; KCNQ1 act: inactive; hERG rescue: -8

What do the screens show for `CCCN(CCC)C(=O)CC(c1ccccc1)C1CCOC(C)(C)C1` (stereo unspecified)?
KCNK3 inh: inactive; KCNK9 inh: inactive; Kir21 block: -0.59; KCNQ1 inh: inactive; KCNQ1 act: inactive; hERG rescue: -18

What do the screens show for `CC(CNC(=O)c1cc(COc2ccc3ncccc3c2)on1)c1ccccc1` (stereo unspecified)?
KCNK3 inh: inactive; KCNK9 inh: inactive; Kir21 block: 0.72; KCNQ1 inh: inactive; KCNQ1 act: inactive; hERG rescue: -18

Results for O=C(NC(=S)Nc1ccc(N2CCOCC2)c(Cl)c1)C(c1ccccc1)c1ccccc1 ?
KCNK3 inh: inactive; KCNK9 inh: inactive; Kir21 block: 0.72; KCNQ1 inh: 6*; KCNQ1 act: inactive; hERG rescue: -6

How did O=C(O)Cn1nnc(-c2ccc(OCc3ccccc3Cl)cc2)n1 do in these assays?
KCNK3 inh: inactive; KCNK9 inh: inactive; Kir21 block: 0.26; KCNQ1 inh: inactive; KCNQ1 act: inactive; hERG rescue: -3

Results for COc1ccccc1CNC(=O)CN(c1ccc(C)cc1)S(=O)(=O)c1c(C)noc1C ?
KCNK3 inh: inactive; KCNK9 inh: inactive; Kir21 block: 0.18; KCNQ1 inh: inactive; KCNQ1 act: inactive; hERG rescue: -7

Results for COc1ccc(C2(C)NC(=O)N(CC(=O)Nc3ccc(Br)cc3F)C2=O)cc1OC (stereo unspecified) ?
KCNK3 inh: inactive; KCNK9 inh: inactive; Kir21 block: -0.48; KCNQ1 inh: inactive; KCNQ1 act: inactive; hERG rescue: -9

How did COCCNC(=O)CN(C(=O)c1ccc(N2CCCC2)nc1)c1ccccc1 do in these assays?
KCNK3 inh: inactive; KCNK9 inh: inactive; Kir21 block: -0.22; KCNQ1 inh: inactive; KCNQ1 act: inactive; hERG rescue: 5.1*

Results for Cc1[nH]c2ccccc2c1CCN(Cc1cccnc1)C(=S)Nc1cccc(F)c1 ?
KCNK3 inh: inactive; KCNK9 inh: -7.5*; Kir21 block: -1.1; KCNQ1 inh: inactive; KCNQ1 act: inactive; hERG rescue: -26

Results for CN(C)CCNC(=O)c1csc(Nc2cccc3ccccc23)n1 ?
KCNK3 inh: inactive; KCNK9 inh: inactive; Kir21 block: 0.29; KCNQ1 inh: inactive; KCNQ1 act: inactive; hERG rescue: -4

Results for Cc1ccc(C(C)C)c(OCCCCN2CCNCC2)c1 ?
KCNK3 inh: inactive; KCNK9 inh: inactive; Kir21 block: -6.1*; KCNQ1 inh: inactive; KCNQ1 act: inactive; hERG rescue: -8

What do the screens show for `COc1cc(CNCCNC(=O)c2nonc2N)ccc1OCc1ccc(Cl)cc1`?
KCNK3 inh: inactive; KCNK9 inh: inactive; Kir21 block: -6.7*; KCNQ1 inh: inactive; KCNQ1 act: inactive; hERG rescue: -23

Results for O=C(NCCCn1ccnc1)c1ccc(-c2cccc(C(F)(F)F)c2)o1 ?
KCNK3 inh: inactive

How did Cc1cc(C)cc(NC(=O)Cn2c(-c3ccccc3Cl)nc3ccccc32)c1 do in these assays?
KCNK3 inh: inactive; KCNK9 inh: inactive; Kir21 block: -1.1; KCNQ1 inh: inactive; KCNQ1 act: inactive; hERG rescue: -9

How did Cn1ncc(Cl)c1C(=O)N1CCN(c2ccccc2)CC1 do in these assays?
KCNK3 inh: inactive; KCNK9 inh: inactive; Kir21 block: -1.2; KCNQ1 inh: inactive; KCNQ1 act: inactive; hERG rescue: -16

How did CCOC(=O)C(=CNc1cc(C)ccn1)C(=O)OCC do in these assays?
KCNK3 inh: inactive; KCNK9 inh: inactive; Kir21 block: 0.9; KCNQ1 inh: inactive; KCNQ1 act: inactive; hERG rescue: 5.1*

How did Cc1ccc(NC(=O)NCc2ccccn2)cc1 do in these assays?
KCNK3 inh: inactive; KCNK9 inh: inactive; Kir21 block: -2.9; KCNQ1 inh: inactive; KCNQ1 act: inactive; hERG rescue: 9.3*

Results for O=C(Cn1nnc2ccccc21)c1cccc([N+](=O)[O-])c1 ?
KCNK3 inh: inactive; KCNK9 inh: inactive; Kir21 block: -2.3; KCNQ1 inh: inactive; KCNQ1 act: inactive; hERG rescue: 5.3*

What do the screens show for `Cc1ccc(SCCNC(=S)Nc2cc(C)ccc2C)cc1`?
KCNK3 inh: inactive; KCNK9 inh: inactive; Kir21 block: -2.2; KCNQ1 inh: inactive; KCNQ1 act: inactive; hERG rescue: -11

What do the screens show for `C/C(=N/NS(=O)(=O)c1ccc(C(C)(C)C)cc1)c1ccc2c(c1)OCO2`?
KCNK3 inh: inactive; KCNK9 inh: inactive; Kir21 block: 0.85; KCNQ1 inh: inactive; KCNQ1 act: inactive; hERG rescue: -8
